Source: PubChem BioAssay (several laboratories)
UPR XBP1 act: activators of adaptive XBP1 UPR arm, primary screen, cell-based, CHO-XBP1 luciferase reporter, luminescence, uHTS; 0.33% of 330,000 active; AID 463104, 2010; activation, % at 20 µM; IRE1-XBP1 UPR activation; percent of tunicamycin response, DMSO as zero;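 active means versus positive control, 20 µM dose yields 30% or more activation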;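 further: 100% = tunicamycin at 10 µg/mL and 0% = DMSO only wells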
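Material: IRE1-XBP1 luciferase reporter CHO line / Quantity: one thousand reporter cells per well / Buffer or medium: F12 with 10% serum / Compound: 20 µM single concentration, DMSO 1% / Times: 6 h treatment, 37 °C / Detection: Steady-Glo luciferase glow luminescence, 10 min after reagent addition / Benchmarks: tunicamycin high, DMSO low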
CSC inhib: cancer stem cell viability inhibitors, primary screen, luminescence | 1.1% of 300,000 active | inhibition, % at 7.5 µM | AID 2717, 2010 | cancer stem cell-like cells viability; in the data active means inhibition above about 75%; tested in HMLE shEcad cells
Mdm2 MdmX PPI: inhibitors of human Mdm2-MdmX association, primary screen, cell-based, luminescence, split luciferase, SaOS-2, uHTS | Protein Mdm4 (Homo sapiens) + E3 ubiquitin-protein ligase Mdm2 (Homo sapiens), … | SaOS-2 split-luciferase Mdm2/MdmX complementation | inhibition, % at 8 µM | 3% of 330,000 active | AID 485346, 2010;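 active means inhibition of at least 50% at 8 µM in the primary screen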
Target sequence (O15151 whole entry, looked up): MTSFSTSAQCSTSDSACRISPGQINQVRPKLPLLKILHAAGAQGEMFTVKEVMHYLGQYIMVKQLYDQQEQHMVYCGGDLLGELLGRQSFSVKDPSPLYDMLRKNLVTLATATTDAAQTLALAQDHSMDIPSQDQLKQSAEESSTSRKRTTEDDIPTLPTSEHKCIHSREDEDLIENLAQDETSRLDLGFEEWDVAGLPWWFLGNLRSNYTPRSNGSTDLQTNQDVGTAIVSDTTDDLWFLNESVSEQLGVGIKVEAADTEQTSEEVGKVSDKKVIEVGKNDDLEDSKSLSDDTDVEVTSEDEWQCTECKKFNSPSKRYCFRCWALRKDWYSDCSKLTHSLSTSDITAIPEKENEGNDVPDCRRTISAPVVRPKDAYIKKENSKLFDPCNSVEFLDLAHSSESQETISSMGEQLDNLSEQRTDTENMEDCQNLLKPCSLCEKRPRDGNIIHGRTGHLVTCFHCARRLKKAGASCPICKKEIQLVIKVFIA
Target sequence (Q00987 whole entry, looked up): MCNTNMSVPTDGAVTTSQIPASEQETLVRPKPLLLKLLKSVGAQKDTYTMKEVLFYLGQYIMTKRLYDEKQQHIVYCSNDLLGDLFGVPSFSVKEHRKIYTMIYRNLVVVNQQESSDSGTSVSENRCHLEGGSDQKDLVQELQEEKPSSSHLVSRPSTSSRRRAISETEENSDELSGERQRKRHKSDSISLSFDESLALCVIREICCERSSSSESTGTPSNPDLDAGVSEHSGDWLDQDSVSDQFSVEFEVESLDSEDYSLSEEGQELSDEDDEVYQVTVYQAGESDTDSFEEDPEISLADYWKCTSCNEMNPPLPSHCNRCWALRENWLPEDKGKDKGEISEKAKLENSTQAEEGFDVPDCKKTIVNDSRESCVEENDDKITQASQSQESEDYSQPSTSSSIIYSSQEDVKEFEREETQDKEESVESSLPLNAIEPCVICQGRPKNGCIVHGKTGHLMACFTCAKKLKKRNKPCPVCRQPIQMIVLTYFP
Beta apoptosis: inhibitors of cytokine-induced beta cell apoptosis, primary screen, luminescence. protection from apoptosis, % (no concentration beside the values). AID 435005, 2010. 0.8% of 300,000 active. INS-1E cytokine-induced death, ATP luminescence, 48 h; percent of positive-control rescue, neutral wells zero;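 active means Every replicate reaches about 75%, or at least half do and their mean reaches it too, limit read from the data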;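 further: 0% = cytokine-treated negative control wells and 100% = positive control rescue; higher means more ATP so stronger rescue from cytokine killing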
SKKanGAS inh: S. pyogenes SKKanGAS growth inhibitors in kanamycin, primary screen, streptokinase expression inhibitor project, SKKanGAS strain, BacTiter-Glo luminescence | inhibition, % at 7.5 µM | 1.3% of 300,000 active | 6 h;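 active means mean replicate score, as percent of positive control median, at least 50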;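 further: strain carries kanamycin resistance gene driven by streptokinase promoter and grows in 40 µg/ml kanamycin; loss of luminescence reflects streptokinase promoter inhibition or plain growth inhibition; 0% = median of DMSO wells and 100% = positive control at its reference dose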
UPR CHOP act: activators of apoptotic CHOP UPR arm, primary screen, cell-based, CHO-CHOP luciferase reporter, luminescence, uHTS; UPR activation; percent of tunicamycin response over DMSO baseline; 0.34% of 330,000 active; AID 449763, 2010; activation, % at 10 µM;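 active means at 10 µM dose, activation of 40% or more, normalized to positive control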;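 further: 100% = tunicamycin at 10 µg/mL and 0% = DMSO alone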
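Test system: CHO-CHOP cells, stable luciferase reporter of PERK-eIF2a-CHOP signalling | Quantity: 500 CHO-CHOP cells per well | Buffer or medium: F12 plus 10% serum | Compound dosing: 10 µM single point, 0.5% DMSO | Schedule: 6 h compound treatment, 37 °C | Signal: Luciferase luminescence | Control set: Tunicamycin high control, DMSO low control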
Starred values were filed as active, the others as inactive; / = no result given. This is a sample that favours compounds with a hit; in the whole collection about 4.8% have one here.

SMILES	UPR XBP1 act	CSC inhib	Mdm2 MdmX PPI	Beta apoptosis	SKKanGAS inh	UPR CHOP act
Cc1ccc(Cl)c(OCC(=O)Nc2ccc(S(=O)(=O)NC3=NCCCCC3)cc2)c1	-1	/	10	-1	45	0
C=CC[C@]12CCc3ccccc3C1N(c1ccc(C(=O)OCC)cc1)C2=O (stereo not given in full)	1	18	4	-1	/	-1
Fc1ccc(Oc2nc(-c3ccccc3)nnc2C(F)(F)F)cc1	-4	18	-10	0	12	1
CCCn1nnc(NC(=O)c2ccc3ccccc3c2)n1	2	22	-26	6	-9	5
Cc1sc2ncnc(NC3CCN(Cc4ccccc4)CC3)c2c1C	0	22	18	77*	-1	0
COC(=O)c1ccc([C@H]2CC(=O)O2)cc1	2	3	5	/	10	0
CCN1CCCC1CNC(=O)c1cc([N+](=O)[O-])c(N(C)C)cc1OC (stereo not given)	-4	6	3	-4	1	7
Cc1nn(-c2ccccc2)c(Cl)c1C1C(C#N)=C(N)OC2=C1C(=O)CCC2 (stereo not given)	1	-9	-22	-2	87*	-1
Cc1cc(C(=O)C(C)OC(=O)c2ccc(NC(=O)CC#N)cc2)c(C)n1-c1ccc(OC(F)F)cc1 (stereo not given)	-2	49	27	88*	/	-1
CCc1nnc(NC(=O)c2sc3nc4cc(C)ccc4cc3c2N)s1	3	12	3	7	93*	-2
Cc1ccc(C(=O)CC(=O)c2ccccc2C)c(O)c1	3	26	34	4	97*	6
COc1ccc(OC)c(CCNC(=O)C(=O)Nc2ccc3nc4n(c(=O)c3c2)CCCCC4)c1	5	/	-4	8	57*	0
COc1ccc(N/N=C(/C(C)=O)N2CCCc3ccccc32)cc1	1	88*	11	-16	7	2
O=C(COc1cccc(Cl)c1)Nc1ccccc1N1CCCCC1	2	13	-5	-6	66*	0
Cc1sc2ncnc(SCC(=O)N3CCCC(C(F)(F)F)C3)c2c1C (stereo not given)	-2	-1	-34	/	55*	1
CCCn1nc(C(=O)NNC(=O)CCCOc2ccc(C)cc2)c2ccccc2c1=O	-7	-8	7	-7	0	2
COCCn1c(SCC(=O)Nc2ccc(NC(C)=O)cc2)nc2c([nH]c3ccccc32)c1=O	1	0	9	2	-2	0
CCCCn1c(CCCNC(=O)c2ccco2)nc2ccccc21	-3	-4	-1	/	53*	-1
N=C1SCC(=O)N1c1ncc(Cc2cccc(Cl)c2)s1	/	/	/	/	84*	/
COc1cc(OC)c(NC(=O)c2sc3ncn(CC(=O)N4CCN(c5ccccn5)CC4)c(=O)c3c2C)cc1Cl	-3	19	26	-2	50*	0
COc1cc2cc(Oc3ccc4ccc(=O)oc4c3)c(=O)oc2cc1O	0	-3	-13	-2	59*	1
O=C1C=C(c2ccc(Cl)c(C(F)(F)F)c2)C[C@@H](c2ccc(Cl)cc2)C1	2	116*	32	0	/	0
CSc1cnn(-c2ccccc2)c(=O)c1SC	2	-11	5	-2	2	1
COCC1CCCCN1C(=O)c1cc(COc2ccc3ncccc3c2)on1 (stereo not given)	-4	3	23	86*	-11	10
CN(C)S(=O)(=O)c1ccc(Nc2nc(C3CC3)nc3c2nnn3Cc2ccccc2Cl)cc1	3	/	19	88*	22	6
SMILES	UPR XBP1 act	CSC inhib	Mdm2 MdmX PPI	Beta apoptosis	SKKanGAS inh	UPR CHOP act
COC(=O)c1cc(CNC(=O)c2ccc(S(=O)(=O)N(C)c3ccccc3)cc2)ccc1OC	-2	/	20	/	/	-1
COC(=O)[C@@]1(C)[C@H]2C(=O)N(C)C(=O)[C@H]2[C@H]2CN=C(SC)N21	-1	/	13	/	/	2
O=C(c1cccs1)N1N=C(c2ccc(O)cc2)CC1c1ccccc1 (stereo not given)	0	1	-4	2	11	2
O=C(NC(=S)Nc1ccc(Cl)cn1)C(c1ccccc1)c1ccccc1	3	67	40	1	77*	0
N#Cc1c(N)nc2c3c(sc(=N)c2c1N)NC(=O)CC3c1ccccc1 (stereo not given)	25	-3	17	17	16	6
Cc1snc(SCc2ccc(Cl)cc2)c1C#N	-2	2	5	-9	15	0
COC(=O)c1c(-c2c(Cl)cccc2Cl)noc1C(=O)NNC(=O)N(C)C	-1	1	13	-4	19	-2
COC(=O)c1c(NC(NC(=O)C(C)C)C(Cl)(Cl)Cl)sc2c1CCCC2 (stereo not given)	-2	/	23	5	58*	0
Cc1ccc(C(=O)Cn2c(NCCO)nc3ccccc32)cc1	-1	-8	-5	-1	-1	1
CCOc1ccc(/C=N/NC(=O)c2[nH]ncc2Br)c(O)c1	-5	87*	-20	77*	-8	1
O=C(Nc1ncc(Cc2ccc(SC(F)F)cc2)s1)c1ccccc1	16	68	30	9	82*	1
O=C(COCC(=O)Nc1cccc(C(F)(F)F)c1)Nc1cccc(C(F)(F)F)c1	-1	77*	-4	-10	-4	-2
COc1ccc(OC)c(-c2csc(NC(=O)C3COc4ccccc4O3)n2)c1 (stereo not given)	1	-12	25	-3	21	-2
Cc1cc(S(=O)(=O)N2CCCOC2CNC(=O)C(=O)NCCCN2CCOCC2)ccc1F (stereo not given)	-4	-1	18	-14	5	1
CC1CC(C)CN(C(=O)C2CCC(CNS(=O)(=O)c3ccccc3)CC2)C1 (stereo not given)	-8	4	-7	-4	-6	3
COc1cc(OC)cc(C(=O)NNC(=O)C(=O)Nc2cc(OC)c(Cl)cc2OC)c1	-4	2	15	18	54*	0
Cc1ccc(NCc2ccccc2O)cc1	1	/	-7	-5	7	2
O=C(CSc1nc(Nc2ccccc2)nc(N2CCOCC2)n1)Nc1ccc(Br)cc1F	2	16	49	43	26	2
Cc1ccc(CN(C(=O)c2cc(=O)c3cc(C)cc(C)c3o2)C2CCS(=O)(=O)C2)cc1 (stereo not given)	-1	21	-18	8	0	0
CCOC(=O)C1=C(C)N=c2s/c(=C/c3cccc([N+](=O)[O-])c3O)c(=O)n2C1c1ccccc1 (stereo not given)	-2	30	45	-1	34	1
CN1CCN(C(=O)c2cccc(-c3cc(O)c4ncccc4c3)c2)CC1	-3	-1	27	32	/	3
Cn1c2ccccc2c(=O)c2ccc(C#Cc3ccc(N)cc3)cc21	2	61	20	29	70*	4
